Measurements: ChEMBL document CHEMBL4390662, “Design, synthesis and biological evaluation of novel α-acyloxy carboxamides via Passerini reaction as caspase 3/7 activators” (Eur J Med Chem, 2019)
≈ marks a conversion by molar mass, not a printed value. Calls of active or inactive are those of the source. No cut-off for these calls is given here.

What was measured:
NFS-60 [1] = assay: Induction of apoptosis in mouse NFS60 cells assessed as necrotic cells level at IC50 incubated for 72 hrs by annexin V/propidium iodide staining based flow cytometry (reference value: 0.01%); assay type: functional
NFS-60 [2] = assay: Cytotoxicity against mouse NFS60 cells assessed as cell growth inhibition incubated for 72 hrs by MTT assay; assay type: functional, cell-based; conditions: NFS-60, 72 h
Procedure, shortened: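 Cells grown in RPMI-1640 with 10% FBS and seeded at 5×10^3 per well. After 24 h, serial concentrations given for 72 h at 37°C, 5% CO2. Then 5 mg/mL MTT stock added for 3 h, formazan dissolved in DMSO, A570 read. IC50 calculated from the curves.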

Escherichia coli [3] = assay: Antimicrobial activity against Escherichia coli ATCC 25922 incubated for 24 hrs by microdilution assay; assay type: functional; conditions: ATCC 25922, 24 h
Procedure, shortened: (§1)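 Two-fold serial dilutions of test solutions made in Mueller Hinton broth and inoculated. Incubated at 37°C for 24 h. MIC taken as the lowest concentration with no growth. Ciprofloxacin is the antibacterial reference, fluconazole the antifungal one, and DMSO the blank.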

HepG2 [4] = assay: Induction of apoptosis in human HepG2 cells assessed as late apoptotic cells level at IC50 incubated for 72 hrs by annexin V/propidium iodide staining based flow cytometry (reference value: 0.1%); assay type: functional
Staphylococcus aureus [5] = assay: Antimicrobial activity against Staphylococcus aureus ATCC 25923 incubated for 24 hrs by microdilution assay; assay type: functional; procedure, shortened: as §1
Escherichia coli [6] = assay: Antimicrobial activity against Escherichia coli ATCC 25922 incubated for 24 hrs by agar well diffusion assay; assay type: functional
Procedure, shortened: (§2)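 Nutrient agar spread with 100 µL inoculum: bacteria at 1×10^8 CFU/mL, fungi at 1×10^6 CFU/mL. 10 mm wells loaded with 100 µL of compound in DMSO (final 1 mg/mL). Bacteria incubated 24 h at 37 °C, fungi 48 h at 28 °C. Inhibition zones measured in mm. Ciprofloxacin and fluconazole standards at 1 mg/mL, DMSO negative control.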

Staphylococcus aureus [7] = assay: Antimicrobial activity against Staphylococcus aureus ATCC 25923 incubated for 24 hrs by agar well diffusion assay; assay type: functional; procedure, shortened: as §2
HepG2 [8] = assay: Induction of apoptosis in human HepG2 cells assessed as early apoptotic cells at IC50 incubated for 72 hrs by annexin V/propidium iodide staining based flow cytometry (reference value: 0.78 +/- 0.09%); assay type: functional
Candida albicans [9] = assay: Antimicrobial activity against Candida albicans ATCC 90028 incubated for 24 hrs by microdilution assay; assay type: functional; procedure, shortened: as §1
NFS-60 [10] = assay: Induction of apoptosis in mouse NFS60 cells assessed as early apoptotic cells level at IC50 incubated for 72 hrs by annexin V/propidium iodide staining based flow cytometry (reference value: 0.46%); assay type: functional
Enterococcus faecalis = assay: Antimicrobial activity against Enterococcus faecalis ATCC 29212 incubated for 24 hrs by agar well diffusion assay; assay type: functional; procedure, shortened: as §2
HepG2 [11] = assay: Induction of apoptosis in human HepG2 cells assessed as total apoptotic cells at IC50 incubated for 72 hrs by annexin V/propidium iodide staining based flow cytometry (reference value: 0.169 +/- 0.02%); assay type: functional
MCF7 [12] = assay: Induction of apoptosis in human MCF7 cells assessed as induction of cell shape loss by phase contrast inverted fluorescence microscopy; assay type: functional, cell-based
Pseudomonas aeruginosa = assay: Antimicrobial activity against Pseudomonas aeruginosa ATCC 27853 incubated for 24 hrs by agar well diffusion assay; assay type: functional; procedure, shortened: as §2
NFS-60 [13] = assay: Induction of apoptosis in mouse NFS60 cells assessed as induction of cell shrinkage by phase contrast inverted fluorescence microscopy; assay type: functional, cell-based
Candida albicans [14] = assay: Antimicrobial activity against Candida albicans ATCC 90028 incubated for 48 hrs by agar well diffusion assay; assay type: functional; procedure, shortened: as §2
NFS-60 [15] = assay: Induction of apoptosis in mouse NFS60 cells assessed as late apoptotic cells level at IC50 incubated for 72 hrs by annexin V/propidium iodide staining based flow cytometry (reference value: 0.01%); assay type: functional
MCF7 [16] = assay: Induction of apoptosis in human MCF7 cells assessed as necrotic cells level at IC50 incubated for 72 hrs by annexin V/propidium iodide staining based flow cytometry (reference value: 0.48%); assay type: functional

Row | Structure (SMILES) | Activity (NFS-60 [1]) | IC50 (NFS-60 [2]) | MIC (Escherichia coli [3]) | Activity (HepG2 [4]) | MIC (Staphylococcus aureus [5]) | diameter of the inhibition zone (DIZ) (Escherichia coli [6]) | diameter of the inhibition zone (DIZ) (Staphylococcus aureus [7]) | Activity (HepG2 [8]) | MIC (Candida albicans [9]) | Activity (NFS-60 [10]) | diameter of the inhibition zone (DIZ) (Enterococcus faecalis) | Activity (HepG2 [11]) | Activity (MCF7 [12]) | diameter of the inhibition zone (DIZ) (Pseudomonas aeruginosa) | Activity (NFS-60 [13]) | diameter of the inhibition zone (DIZ) (Candida albicans [14]) | Activity (NFS-60 [15]) | Activity (MCF7 [16])
1 | O=C(OC1(C(=O)Nc2ccc([N+](=O)[O-])cc2)CCCCC1)C(O)c1ccccc1 (stereo unspecified) | 21.74% | 7.8 nM | 2570 µM (≈ 1020 µg/mL) | 41.88% | inactive | 16 mm | inactive | 6.055% | inactive | 2.12% | inactive | 48.905% | Active | 14 mm | Active | inactive | 22.89% | 23.42%
2 | O=C(Cc1ccccc1)OC1(C(=O)Nc2ccc([N+](=O)[O-])cc2)CCCCC1 | 14.8% | 8.1 nM | 2680 µM (≈ 1020 µg/mL) | 26.59% | inactive | 16 mm | inactive | 6.0649% | inactive | 5.65% | inactive | 33.485% | Active | 15 mm | Active | inactive | 18.21% | 13.14%
3 | O=C(OC1(C(=O)Nc2ccc([N+](=O)[O-])cc2)CCCCC1)c1ccc([N+](=O)[O-])cc1 | 24.58% | 7.7 nM |  | 20.78% |  |  |  | 18.43% |  | 2.41% |  | 41.815% | Active |  | Active |  | 17.56% | 25.02%
